Calls of active or inactive are those of the source. The rule behind the calls is not given here.
What was measured:
Type in all cases: functional
Malme-3M = assay: Antiproliferative activity against human Malme-3M cells assessed as growth inhibition at 10 uM relative to control; conditions: read-out: GI
In short: (§1)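 Single-dose screen run by the US National Cancer Institute across its 60-human tumour cell line panel. Each compound was tested at one concentration. Percent growth inhibition was recorded for each cell line.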

M14 = assay: Antiproliferative activity against human M14 cells assessed as growth inhibition at 10 uM relative to control; conditions: read-out: GI; in short: as §1
MDA-MB-435 = assay: Antiproliferative activity against human MDA-MB-435 cells assessed as growth inhibition at 10 uM relative to control; conditions: read-out: GI; in short: as §1
SK-MEL-2 = assay: Antiproliferative activity against human SK-MEL-2 cells assessed as growth inhibition at 10 uM relative to control; conditions: read-out: GI; in short: as §1
SK-MEL-28 = assay: Antiproliferative activity against human SK-MEL-28 cells assessed as growth inhibition at 10 uM relative to control; conditions: read-out: GI
In short: (§2)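 NCI 60 human tumour cell line panel screen. Compounds tested at a single dose and growth inhibition (%) determined for each line.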

SK-MEL-5 = assay: Antiproliferative activity against human SK-MEL-5 cells assessed as growth inhibition at 10 uM relative to control; conditions: read-out: GI; in short: as §2
UACC-257 = assay: Antiproliferative activity against human UACC-257 cells assessed as growth inhibition at 10 uM relative to control; conditions: read-out: GI; in short: as §2
UACC-62 = assay: Antiproliferative activity against human UACC-62 cells assessed as growth inhibition at 10 uM relative to control; conditions: read-out: GI; in short: as §2
IGROV-1 = assay: Antiproliferative activity against human IGROV-1 cells assessed as growth inhibition at 10 uM relative to control; conditions: read-out: GI; in short: as §1
OVCAR-3 = assay: Antiproliferative activity against human OVCAR-3 cells assessed as growth inhibition at 10 uM relative to control; conditions: read-out: GI; in short: as §1
OVCAR-4 = assay: Antiproliferative activity against human OVCAR-4 cells assessed as growth inhibition at 10 uM relative to control; conditions: read-out: GI; in short: as §1
NCI/ADR-RES = assay: Antiproliferative activity against human NCI/ADR-RES cells assessed as growth inhibition at 10 uM relative to control; conditions: read-out: GI; in short: as §1
SK-OV-3 = assay: Antiproliferative activity against human SK-OV-3 cells assessed as growth inhibition at 10 uM relative to control; conditions: read-out: GI; in short: as §2
786-0 = assay: Antiproliferative activity against human 786-0 cells assessed as growth inhibition at 10 uM relative to control; conditions: read-out: GI; in short: as §1
A498 = assay: Antiproliferative activity against human A498 cells assessed as growth inhibition at 10 uM relative to control; conditions: read-out: GI; in short: as §1
ACHN = assay: Antiproliferative activity against human ACHN cells assessed as growth inhibition at 10 uM relative to control; conditions: read-out: GI; in short: as §1
CAKI-1 = assay: Antiproliferative activity against human CAKI-1 cells assessed as growth inhibition at 10 uM relative to control; conditions: read-out: GI; in short: as §1
SN12C = assay: Antiproliferative activity against human SN12C cells assessed as growth inhibition at 10 uM relative to control; conditions: read-out: GI; in short: as §2
TK-10 = assay: Antiproliferative activity against human TK-10 cells assessed as growth inhibition at 10 uM relative to control; conditions: read-out: GI; in short: as §2
UO-31 = assay: Antiproliferative activity against human UO-31 cells assessed as growth inhibition at 10 uM relative to control; conditions: read-out: GI; in short: as §2
PC-3 = assay: Antiproliferative activity against human PC-3 cells assessed as growth inhibition at 10 uM relative to control; conditions: read-out: GI; in short: as §1
DU-145 = assay: Antiproliferative activity against human DU-145 cells assessed as growth inhibition at 10 uM relative to control; conditions: read-out: GI; in short: as §1
MCF7 = assay: Antiproliferative activity against human MCF7 cells assessed as growth inhibition at 10 uM relative to control; conditions: read-out: GI; in short: as §1
MDA-MB-231 = assay: Antiproliferative activity against human MDA-MB-231 cells assessed as growth inhibition at 10 uM relative to control; in short: as §1
Hs-578T = assay: Antiproliferative activity against human Hs-578T cells assessed as growth inhibition at 10 uM relative to control; conditions: read-out: GI; in short: as §1
BT-549 = assay: Antiproliferative activity against human BT-549 cells assessed as growth inhibition at 10 uM relative to control; conditions: read-out: GI; in short: as §1
T47D = assay: Antiproliferative activity against human T47D cells assessed as growth inhibition at 10 uM relative to control; conditions: read-out: GI; in short: as §2
MDA-MB-468 = assay: Antiproliferative activity against human MDA-MB-468 cells assessed as growth inhibition at 10 uM relative to control; conditions: read-out: GI; in short: as §1
OVCAR-8 = assay: Antiproliferative activity against human OVCAR-8 cells assessed as growth inhibition at 10 uM relative to control; conditions: read-out: GI; in short: as §1

Q: `C/C(=C(/c1ccccc1)c1ccc(OCC(O)CN2CCOCC2)cc1)c1ccccc1` (centres undefined) was tested. Which inhibition of growth at 10 µM (Malme-3M) did it give?
A: Its inhibition of growth at 10 µM is 24.8%.

Q: And the inhibition of growth at 10 µM (M14)?
A: Its inhibition of growth at 10 µM is -45.1%.

Q: What about the inhibition of growth at 10 µM (MDA-MB-435) of the same compound?
A: The inhibition of growth at 10 µM was 9.29%.

Q: What about the inhibition of growth at 10 µM (SK-MEL-2) of the same compound?
A: Its inhibition of growth at 10 µM is 1.12%.

Q: And the inhibition of growth at 10 µM (SK-MEL-28)?
A: Its inhibition of growth at 10 µM is 10%.

Q: What about the inhibition of growth at 10 µM (SK-MEL-5) of the same compound?
A: Its inhibition of growth at 10 µM is 12.9%.

Q: And the inhibition of growth at 10 µM (UACC-257)?
A: Its inhibition of growth at 10 µM is 6.64%.

Q: And the inhibition of growth at 10 µM (UACC-62)?
A: Its inhibition of growth at 10 µM is 3%.

Q: And the inhibition of growth at 10 µM (IGROV-1)?
A: The inhibition of growth at 10 µM was 3.82%.

Q: What about the inhibition of growth at 10 µM (OVCAR-3) of the same compound?
A: Its inhibition of growth at 10 µM is 9.6%.

Q: What about the inhibition of growth at 10 µM (OVCAR-4) of the same compound?
A: Its inhibition of growth at 10 µM is 10.7%.

Q: What about the inhibition of growth at 10 µM (NCI/ADR-RES) of the same compound?
A: The inhibition of growth at 10 µM was 6.78%.

Q: What about the inhibition of growth at 10 µM (SK-OV-3) of the same compound?
A: The inhibition of growth at 10 µM was 8.68%.

Q: What about the inhibition of growth at 10 µM (786-0) of the same compound?
A: Its inhibition of growth at 10 µM is 32.9%.

Q: What about the inhibition of growth at 10 µM (A498) of the same compound?
A: The inhibition of growth at 10 µM was 8.44%.

Q: What about the inhibition of growth at 10 µM (ACHN) of the same compound?
A: The inhibition of growth at 10 µM was 1.16%.

Q: And the inhibition of growth at 10 µM (CAKI-1)?
A: The inhibition of growth at 10 µM was 19.9%.

Q: What about the inhibition of growth at 10 µM (SN12C) of the same compound?
A: Its inhibition of growth at 10 µM is 11.6%.

Q: What about the inhibition of growth at 10 µM (TK-10) of the same compound?
A: Its inhibition of growth at 10 µM is 5.68%.

Q: And the inhibition of growth at 10 µM (UO-31)?
A: Its inhibition of growth at 10 µM is 26.3%.

Q: And the inhibition of growth at 10 µM (PC-3)?
A: The inhibition of growth at 10 µM was 28.2%.

Q: What about the inhibition of growth at 10 µM (DU-145) of the same compound?
A: The inhibition of growth at 10 µM was 1.88%.

Q: And the inhibition of growth at 10 µM (MCF7)?
A: The inhibition of growth at 10 µM was 15.8%.

Q: What about the “growth inhibition (GI)” value (MDA-MB-231) of the same compound?
A: Its value is “inactive”.

Q: And the inhibition of growth at 10 µM (Hs-578T)?
A: Its inhibition of growth at 10 µM is 9.19%.

Q: What about the inhibition of growth at 10 µM (BT-549) of the same compound?
A: The inhibition of growth at 10 µM was 6.69%.

Q: And the inhibition of growth at 10 µM (T47D)?
A: Its inhibition of growth at 10 µM is 39.7%.

Q: What about the inhibition of growth at 10 µM (MDA-MB-468) of the same compound?
A: The inhibition of growth at 10 µM was 14.9%.

Q: What about the inhibition of growth at 10 µM (OVCAR-8) of the same compound?
A: The inhibition of growth at 10 µM was 11.5%.

Source: ChEMBL document CHEMBL4706563, “Triphenylethylene analogues: Design, synthesis and evaluation of antitumor activity and topoisomerase inhibitors” (Eur J Med Chem, 2020)
